SR-BI DiI inh = inhibitors of SR-BI mediated HDL lipid uptake, primary screen, ldlA[mSR-BI] cells, fluorescence, single point. ldlA[mSR-BI] CHO cells, DiI-HDL uptake fluorescence, 3 h. inhibition, % at 12.5 µM. 0.96% of 320,000 active. AID 488896, 2010;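 active = mean replicate inhibition of at least 70% and a set share of replicates each scoring 70 or more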;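 also: 0% = median of neutral control wells and 100% = median of positive control wells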
Target sequence (Q61009 whole entry, looked up): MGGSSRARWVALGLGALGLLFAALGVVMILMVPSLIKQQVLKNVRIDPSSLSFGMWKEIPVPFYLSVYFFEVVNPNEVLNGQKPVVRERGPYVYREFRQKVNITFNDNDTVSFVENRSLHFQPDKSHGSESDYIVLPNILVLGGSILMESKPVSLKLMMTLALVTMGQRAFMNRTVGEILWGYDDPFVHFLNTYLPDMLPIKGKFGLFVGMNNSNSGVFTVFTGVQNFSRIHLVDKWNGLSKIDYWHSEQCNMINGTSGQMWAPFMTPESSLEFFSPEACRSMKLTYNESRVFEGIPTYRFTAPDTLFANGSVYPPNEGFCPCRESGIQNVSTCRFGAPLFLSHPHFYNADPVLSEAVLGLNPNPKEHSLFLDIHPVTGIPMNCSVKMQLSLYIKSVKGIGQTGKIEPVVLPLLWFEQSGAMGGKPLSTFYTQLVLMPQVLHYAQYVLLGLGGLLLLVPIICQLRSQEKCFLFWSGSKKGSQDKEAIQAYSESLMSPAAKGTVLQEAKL
dFosB act = activators of delta FosB homodimer, primary screen, biochemical, fluorescence polarization, TAMRA-CDK5 oligo, single point | 0.99% of 340,000 active | purified delta FosB; percent of positive-control signal above neutral wells | Protein FosB (Mus musculus), P13346 | activation, % at 25 µM;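 active = mean activation above about 17%, with every replicate also reaching it, limit read from the data, passing the limit was not always enough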
CAL PDZ FP-1 = CAL PDZ peptide-binding inhibitors, primary screen, biochemical, fluorescence polarization, Cer-tagged CAL PDZ, HTS; inhibition, % at 20 µM; purified CAL PDZ, TMR-peptide fluorescence polarization, 1 h; 0.02% of 330,000 active; Golgi-associated PDZ and coiled-coil motif-containing protein (Homo sapiens), Q9HD26;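 active = highest replicate inhibition of at least 40%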;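 also: plate controls were DMSO neutral control wells for no effect and unlabeled competitor peptide control wells for full effect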
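Material: tagged CAL PDZ domain; buffer or medium: 25 mM sodium phosphate pH 7.4, 150 mM NaCl, TCEP, IgG, Thesit; compound dosing: single point, 20 µM; schedule: 1 h incubation at room temperature before polarization reading; measured by: FP readout, S and P plane fluorescence; read-out basis: percent inhibition from loss of millipolarization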
SR-BI DiI-HDL act = activators of SR-BI mediated DiI-HDL uptake, primary screen, ldlA[mSR-BI] CHO cells, DiI fluorescence; 0.096% of 320,000 active; activation, % at 12.5 µM; 3 h; 100 = double the neutral-control signal;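 active = mean replicate activation of at least 60% and every replicate at or above 60%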;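 also: 0% = median plate neutral-control signal and 100% = twice that signal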
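Material: SR-BI-overexpressing, LDLR-lacking CHO cells | Dosing: Single compound concentration, delivered by pin transfer | Probe or stimulus: Labelled HDL, 10 µg/mL | Signal: Bottom-read cell fluorescence after medium removal, ex 550/em 595 nm | Schedule: 3 h, 37 °C | Evaluation: HDL uptake via cellular fluorescence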
CAL PDZ FP-2 = untagged CAL PDZ binding inhibitors, primary screen, biochemical, fluorescence polarization, HTS | Golgi-associated PDZ and coiled-coil motif-containing protein (Homo sapiens), Q9HD26 | AID 602252, 2012 | inhibition, % at 24.9 µM | purified CAL PDZ, TMR-peptide fluorescence polarization, 1 h | 0.92% of 300,000 active;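 active = mean inhibition of at least 30% with at least half of replicates also reaching 30%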;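 also: 0% = DMSO neutral control and 100% = excess unlabeled competitor peptide PRC23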
Numbers without * were called inactive; nt = no result shown. In the library only some 2.8% were active in any assay of this set; here they are far more common.

SMILES	SR-BI DiI inh	dFosB act	CAL PDZ FP-1	SR-BI DiI-HDL act	CAL PDZ FP-2
COc1cc(/C=C/C(=O)OCC(=O)NCCN2C(=O)CSC2=O)ccc1OC(F)F	33	1	4	-33	-8
COc1ccc(/C=C/c2c(-c3ccc(OC)cc3)oc3ccccc23)cc1	78*	-8	0	-78	-2
O=C(NCC(c1ccco1)N1CCN(c2ccccc2)CC1)C(=O)NC1CCCCC1 (centres undefined)	19	15	0	-19	36*
Cc1ccc(NC(=O)NCCCN2CCCC2=O)cc1C	-3	-1	-1	3	-3
NC(=O)CC(NC(=O)c1ccccc1)c1ccc(NCCc2ccc(F)cc2)c([N+](=O)[O-])c1 (centres undefined)	4	-4	0	-4	0
Cc1ccc(C)c(OC(=O)c2cccnc2Cl)c1C	-317	-5	-3	317*	-2
O=C(NCc1nnc(SCC(=O)N2CCN(c3ccccc3)CC2)o1)c1c(F)cccc1Cl	24	-10	-1	-24	-2
Cc1cc(C(=O)COC(=O)c2ccc(O)cc2)c(C)n1CCc1ccc(F)cc1	74*	-6	-1	-74	5
Cc1nonc1NC(=O)CSc1nnc(-c2ccoc2C)n1CC(C)C	-9	-3	nt	9	177*
N#CCCN1CCCc2cc(N=Nc3ccc(C(F)(F)F)cc3)ccc21	98*	-5	1	-98	-2
Cc1cc2cc(CNC(=O)c3ccc(S(=O)(=O)N4CCCC4)cc3)ccc2n1C	0	-8	1	0	5
Cc1nn(-c2ccccc2)c(N2CCCC2)c1/C=N/NC(=O)c1ccccc1O	55	-14	0	-55	nt
Cc1noc(C)c1S(=O)(=O)Nc1ccc2c(c1)C(=O)N([C@H](C)CO)C[C@H](C)[C@@H](CN(C)C(=O)NC1CCCCC1)O2	-2	-3	0	2	1
COc1cc(NC(=O)c2ccc([N+](=O)[O-])o2)ccc1NC(=O)c1ccco1	67	-18	-3	-67	-6
CCOc1ccc(NC(=O)[C@@H](NC(=O)OCc2ccccc2)[C@@H](C)CC)cc1	-27	-5	0	27	2
O=C1Nc2ccc(Br)cc2C12NNc1ccccc1O2 (centres undefined)	90*	-1	2	-90	-1
COCCn1c(SCC(=O)Nc2sc(C)c(C)c2C#N)nnc1-c1ccc(OC)cc1	36	-6	0	-36	-3
O=C(Nc1nc2ccccc2s1)c1cc(-c2ccccc2)nn1-c1ccccc1	66	4	-3	-66	-1
COC(=O)c1sc(C(C)(C)C)cc1CSc1ccccc1	31	6	0	-31	-2
O=C(CCCN1C(=O)c2cccc3cccc(c23)C1=O)N1CCN(c2ccccc2)CC1	-1	-1	-2	1	-1
Cn1cccc1/C=C1\SC(=Nc2ccccc2)NC1=O	17	-2	-1	-17	nt
Cc1c(C(=O)C(=O)NCc2ccco2)c2ccccc2n1C	-7	-2	2	7	56*
CC1CN(C(=O)CSc2nnc(NC(=O)NC(C)(C)C)s2)CC(C)O1 (centres undefined)	-10	0	-1	10	-3
COc1ccc(-c2cc(-c3ccc(OC)cc3)c(C#N)c(SC)n2)cc1	80*	-6	-1	-80	0
O=c1cc(-c2ccc(O)c(O)c2)oc2cc(O[C@@H]3O[C@H](CO)[C@@H](O)[C@H](O)[C@H]3O)cc(O)c12	-35	19*	-1	35	-4
SMILES	SR-BI DiI inh	dFosB act	CAL PDZ FP-1	SR-BI DiI-HDL act	CAL PDZ FP-2
O=C(O)CCCC(=O)N1CCc2cc(S(=O)(=O)NCc3ccccc3)ccc21	-4	-3	-1	4	nt
O=C(O)C(Nc1nc(C(F)(F)F)nc2ccccc12)c1ccccc1 (centres undefined)	-13	-3	0	13	-9
CCOC(=O)N1CCN(S(=O)(=O)c2ccc(C(=O)N(CCCN(C)C)c3nc4c(F)cc(F)cc4s3)cc2)CC1	-22	1	-1	22	nt
CCOc1ccc(N(CC(=O)NCCc2ccccc2)S(=O)(=O)c2ccccc2)cc1	nt	-3	-3	nt	-2
CCN(C(=O)c1ccc(=O)n(C)n1)c1c(N)n(Cc2ccccc2)c(=O)[nH]c1=O	-5	-6	1	5	38*
O=C(/C=C/c1cccc2ccccc12)N1CCOCC1	23	2	-1	-23	49*
CCOc1ccc(/C=N/NC(=O)Cc2csc(Nc3cccc(C(F)(F)F)c3)n2)c(OCC)c1	81*	-4	-3	-81	4
CN1CCN(c2nc(-c3cccnc3)nc3ccccc23)CC1	-4	-23	-3	4	0
COc1ccc(OC)c(/C=N/NC(=O)c2cc3c(OC)c(OC)ccc3[nH]2)c1	72*	4	0	-72	-2
CC1CCCCN1S(=O)(=O)c1ccc2[nH]c(=O)cc(C(=O)NCCCN3CCCCCC3)c2c1 (centres undefined)	-13	1	-2	13	-1
O=C(CNC(c1ccccc1)c1ccccc1)NCc1ccccc1Cl	-1	-5	0	1	-4
COc1ccc(CCn2c(=N)c(C(=O)NC3CCCC3)cc3c(=O)n4ccccc4nc32)cc1	-3	-14	-5	3	-4
COc1ccc(O)c(/C=N/Nc2nc(C)cc(-c3ccccc3)n2)c1	88*	-8	0	-88	-4
Cc1cc(Cl)ccc1OCCCC(=O)NNC(=O)c1ccccc1O	109*	-2	-2	-109	-5
CCCCCn1nc(C(=O)N(CC(C)C)c2c(N)n(CCCC)c(=O)[nH]c2=O)c2ccccc2c1=O	-12	-7	-2	12	11
CCOC(=O)CC(=O)CSc1nc(C)cc(C)c1C#N	-21	-6	-2	21	39*
Cc1c(NC(=O)CSc2nnc3c4ccccc4n(CCc4ccccc4)c3n2)c(=O)n(-c2ccccc2)n1C	82*	2	-2	-82	-7
CCNc1ccc2noc3c2c1C(=O)c1ccccc1-3	11	-322	44*	-11	18
COc1ccc(/C=N/Nc2nc(C)cc(-c3ccccc3)n2)c(OC)c1	74*	-3	1	-74	1
COc1ccc(C(=O)NC(=C(Cl)Cl)S(=O)(=O)c2ccc(C)cc2)cc1	-17	23*	-3	17	-6
CC(Oc1ccc(Cl)cc1C(N)=O)C(=O)N1CCc2ccccc21 (centres undefined)	21	-9	1	-21	73*

Screens (PubChem)
